Experimental findings from ChEMBL document CHEMBL1132241, “Novel multidrug resistance reversal agents” (J Med Chem, 1999) are described below.

The structures appear in SMILES notation.

For series [1], the system named is Mus musculus. Briefly: Percent increase in mean life span in mice infected with leukemia P388/VCR, at 50 mg/Kg dose. Format: functional. Summed up: (§1)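 CDF1 mice (groups of 10–15) were implanted ip with 1 × 10^6 P388/VCR cells. Agent plus 0.2 mg/kg vincristine were given together ip once daily on days 1–7, starting 1 day post-implant, in cremophor/ethanol or propylene glycol/ethanol vehicle. Survival was recorded to 30 days. Result is the % increase in mean life span versus placebo control.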

Series [2] has as its system S1B1-20. The series is described as follows: In vitro concentration required to inhibit tumor activity on subclone of human colon carcinoma cells (S1-B1-20) resistant to bisantrene. In kind it is functional, cell-based. Summed up: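 S1-B1-20 cells (S1 clone of LS 174 T, selected in bisantrene over 12–16 weeks) plated at 20 000 cells/well with or without 20 μM bisantrene, plus test agent 0.1–80 μM from DMSO stock (final DMSO ≤0.1%). 3 days, 37 °C, 7% CO2. Survival by sulforhodamine B at 540 nm. IC50 from best-fit curve of difference score (survival alone minus survival with bisantrene) at 50; 2–4 sets of measurements.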

For series [3], the system named is Mus musculus. The series is described as follows: Relative tumor growth inhibition against human epidermoid carcinoma KB/8.5 implanted subcutaneously only in mice at 8 mg/kg (DOX). The following applies: route subcutaneous. Format: functional. A digest of the protocol:
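KB/8.5 cells grown in RPMI 1640 with 5% fetal calf serum plus colchicine (10 ng/mL), which was removed for two passages. 8 × 10^6 cells were then implanted sc in athymic nude mice. At 100-300 mg tumor mass, mice were grouped 5-10/group. Doxorubicin was given as a single iv dose (8 mg/kg). Tumor mass was measured on day 14, and relative growth was compared with saline control.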

Series [4] relates to S1B1-20. Briefly: (§2) In vitro concentration at which 50% of human colon carcinoma cells (S1-B1-20) resistant to bisantrene have survived. In kind it is ADME, cell-based. The conditions noted are these: s1b1-20, read-out: LD50 (the source's name). Summed up:
(§3)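 S1-B1-20 cells (LS 174 T-derived S1 clone selected in bisantrene over 12–16 weeks), trypsinized, 20 000 cells/well. Test agent alone in DMSO (≤0.1% final), 0.1–80 µM, 3 days at 37 °C, 7% CO2. Survival by sulforhodamine B read at 540 nm versus untreated cells. Two to four measurement sets were made, and the value is the concentration giving 50% survival from a best-fit curve.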

For series [5], the system named is Mus musculus. Briefly: Percent tumor growth inhibition against human epidermoid carcinoma KB/8.5 implanted subcutaneously in mice at 25 mg/kg of compound along with 8 mg/kg (DOX ) was determined. Format: functional. Summed up:
(§4)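 Athymic nude mice bearing sc KB/8.5 tumors (8×10^6 cells, colchicine withdrawn for two passages), grouped at 100–300 mg tumor mass, 5–10 mice/group. Doxorubicin 8 mg/kg given once iv; reversal agent or placebo given sc 2 h before and 2 h after. Tumor mass on day 14 used for relative tumor growth versus doxorubicin alone; Student t-test on log RTG.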

Series [6] has as its system Mus musculus. Briefly: Percent increase in mean life span relative to treatment with an equivalent dose of vincristine alone at 50 mg/kg in mice with vincristine-resistantmurine leukemia P388/VCR cells. In kind it is functional. A digest of the protocol:
(§5)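 CDF1 mice were implanted ip with 1 × 10^6 P388/VCR cells. Agent and 0.2 mg/kg vincristine were given simultaneously ip once daily, days 1–7. Mean survival over up to 30 days was compared with vincristine alone at an equivalent dose, giving % increase in life span. Student t-test was applied to mean survival time.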

Series [7] deals with Mus musculus. Briefly: Percent increase in mean life span when 0.2 mg/kg vincristine was administered ip once daily on days 1-7, in mice infected with leukemia P388/VCR. Format: functional. More on the design: concentration or dose not given beside the values. The following applies: route intraperitoneal. A digest of the protocol: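 CDF1 mice bearing ip P388/VCR (1 × 10^6 cells) received 0.2 mg/kg vincristine ip once daily on days 1–7. Mean survival to 30 days was expressed as % increase in life span relative to placebo control.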

Series [8] relates to Mus musculus. Briefly: Percent increase in mean life span in mice infected with leukemia P388/VCR, at 6.3 mg/Kg dose. In kind it is functional. A digest of the protocol: as §1
The nature of series [9]: as §2. Format: ADME, cell-based, S1B1-20. The following applies: S1-B1-20 human colon carcinoma cells resistant to bisantrene, read-out: LD50 (the source's name). A digest of the protocol:
as §3

The test system of series [10] is Mus musculus. The series is described as follows: Percent increase in mean life span relative to treatment with an equivalent dose of vincristine alone at 6.3 mg/kg in mice with vincristine-resistantmurine leukemia P388/VCR cells. In kind it is functional. A digest of the protocol:
as §5

The nature of series [11]: Partition coefficient (logP). The following applies: octanol/water; read-out: logP. Format: physicochemical.
Series [12] deals with Mus musculus. The series is described as follows: Percent tumor growth inhibition obtained for the combination of DOX(8 mg/kg) together with MDR reversal agent versus DOX (8 mg/kg) alone on day 14 at 100 mg/kg dose(in vivo). In kind it is functional. The conditions noted are these: 336 h, read-out: TGI. Summed up: as §4
Series [13] deals with Mus musculus. The series is described as follows: Percent tumor growth inhibition against human epidermoid carcinoma KB/8.5 implanted subcutaneously in mice at 100 mg/kg of compound along with 8 mg/kg (DOX ) was determined. Format: functional. A digest of the protocol: as §4

`COc1ccc(C(C#N)(CCCCCN2CCc3cc(OC)c(OCCn4ccnc4)cc3C2)Sc2ccc(C)cc2)cc1OC` (stereo in doubt; 39a): the ILS at 50 mg/kg was 71% with Mus musculus [1] and 48% in the series with Mus musculus [6]. In the series with S1B1-20 [2] (s1b1-20), this compound registered a half-maximal inhibitory concentration (IC50) of 0.69 µM. The compound further registered a Relative tumor growth in the series on Mus musculus [3] of 67. In addition, the CC50 with S1B1-20 [4] amounted to 14.7 µM. The TGI with Mus musculus [5] is 46%. This compound also gave an ILS with Mus musculus [7] of 15%.
Turning to `COc1ccc(C(C#N)(CCCCCCCCN2CCc3cc(OC)c(OC)cc3C2)Sc2ccc(C)cc2)cc1OC` (stereo unspecified), the midpoint of inhibition in the series with S1B1-20 [2] (Homo sapiens, S1B1-20), the IC50, lay at 0.36 µM. Moreover, the figures for the ILS at 6.3 mg/kg with Mus musculus [8] and with Mus musculus [10] were 34% and 8%, respectively. In addition, the CC50 in series [9] is 11.6 µM. In addition, the logP in [11] was determined as 7.76. For the same compound, in the series on Mus musculus [7], the ILS was 24%.
For the compound `COc1ccc(C(C#N)(CCCCCN2CCc3cc(OC)c(OCCCl)cc3C2)Sc2ccc(C)cc2)cc1OC` (stereo unspecified), the IC50 in the series on S1B1-20 [2] (Homo sapiens, S1B1-20) was 0.37 µM. Moreover, the inhibition in vivo at 100 mg/kg in the series with Mus musculus [12] is 64%. Moreover, in the series on Mus musculus [3], the Relative tumor growth is 75. Moreover, in series [9], the CC50 was 16.8 µM. In addition, in [11], the logP is 6.77.
`COc1ccc(C(CCCCCN2CCc3cc(OC)c(OC)cc3C2)Sc2ccc(C)cc2)cc1OC` (stereo unspecified) yielded an IC50 with S1B1-20 [2] (Homo sapiens, S1B1-20) of 0.33 µM. Moreover, the figures for the ILS at 6.3 mg/kg with Mus musculus [8] and in the series on Mus musculus [10] were 37% and 13%, respectively. Besides, in the series on Mus musculus [3], the Relative tumor growth is given as 58. This compound had a TGI in the series on Mus musculus [13] of 68%. In addition, the CC50 in series [9] worked out at 16.9 µM. For the same compound, the logP in [11] came to 7.42. For the same compound, in the series on Mus musculus [7], the ILS was found to be 21%.
